To fix the notation:
B1: tRNA (parent)
chain: CUCUCGGUAGCCAAGUUGGUUUAAGGCGCAAGACUUUAAUUUAUCACUACGAAAUCUUGAGAUCGGGCGUUCGACUCGCCCCCGGGAGAUUUUUUCCUCGAGCAA

Variants at the floor of the assay were thinned out. Where only a bound is given, the exact number is not on record here.

Variants of B1 are the subject of this data set. Briefly: nonsense suppression (GFP-seq) (ratio to wild type); higher = more function; SUP4oc tRNA, yeast GFP reporter sort-seq. In a few lines:
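Yeast carrying genome-integrated SUP4oc tRNA variants from a library with ~3% random mutations were grown in raffinose/galactose medium with 80 mg/L adenine. Each strain also carried a galactose-driven GFP ochre reporter and RFP. Cells were sorted into GFP/RFP bins, and each bin was Illumina-sequenced (phred ≥30). Nonsense suppression (GFPSEQ) is the bin median GFP/RFP, weighted by each variant's estimated cell share per bin, relative to wild-type SUP4oc; variants needed ≥100 reads and ≥30 cells.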
Consider U4C A87G, for which the nonsense suppression was determined as 1.1.

For the variant U4C G86A, the nonsense suppression came out at 1.09.

In the case of U4C G86C, the nonsense suppression was 0.162.

C5G A24U U57C G66U: the nonsense suppression is at most 0.026.

U4A U21G C79U: the nonsense suppression is at most 0.026.

As for C5U A60C, the nonsense suppression worked out at 0.0867.

For U4C A13U G78A, the nonsense suppression is 0.424.

For C5U U20C, the nonsense suppression was at most 0.026.

Take U4C G15A U21A: the nonsense suppression was 0.214.

Regarding U4A A13C U70C C82U, the nonsense suppression was at most 0.026.

For the variant U4C A62U, the nonsense suppression is 0.272.

Regarding C5U A14G U55G, the nonsense suppression was at most 0.026.

On to C5G U57G U71G, for which the nonsense suppression was at most 0.026.

With U4C U22C G86A, the nonsense suppression stood at 1.16.

With G6A A62U, the nonsense suppression was at most 0.026.

Turning to U4C G7U, the nonsense suppression stood at 0.202.

On to U4G A60C G85A, for which the nonsense suppression was at most 0.026.

For C5G A74G, the nonsense suppression is at most 0.026.

U4G A23U A24C A33U G67A G84C A87G G88C: the nonsense suppression is at most 0.026.

U4A C5G G59A: the nonsense suppression is at most 0.026.

Regarding U4A C77U, the nonsense suppression was 0.0506.

Regarding U4A U17A U22C, the nonsense suppression amounted to 0.0499.

As for C5G C12A G59U, the nonsense suppression was at most 0.026.

Take C5A U58A G78C: the nonsense suppression is at most 0.026.

With G6C A14G A60C G65U C79G G86C, the nonsense suppression is at most 0.026.

Regarding U4G U57G, the nonsense suppression came to 0.0369.

Take U4G G6A: the nonsense suppression was determined as 0.0297.

As to U4A C12U, the nonsense suppression was at most 0.026.

Regarding U4C U22A G86A, the nonsense suppression worked out at 0.552.

Take U4C C27U G61A: the nonsense suppression came to 0.205.

Consider G6A G7U A54C, for which the nonsense suppression is at most 0.026.

With U4G C81U, the nonsense suppression was 0.161.

With C5U U8C G65A, the nonsense suppression was at most 0.026.

As for U4C A31G G65A, the nonsense suppression was at most 0.026.

Take G6A C29G A62C C75G: the nonsense suppression is at most 0.026.

For the variant C5G U55C U70C, the nonsense suppression was at most 0.026.

For C5A A31C, the nonsense suppression was at most 0.026.

As to U4C C68U U76C, the nonsense suppression is 1.13.

Consider C5G G61A, for which the nonsense suppression is at most 0.026.

For the variant U4A G85A, the nonsense suppression was determined as 0.0324.

For the variant C5U G66U G78A, the nonsense suppression was at most 0.026.

In the case of G6A A13G U20G C34A G73A, the nonsense suppression turned out to be 0.0802.

As to U4C U58G A74C, the nonsense suppression is at most 0.026.

On to U4C C11A A33G A74U, for which the nonsense suppression was at most 0.026.

As for U4C G61U C79G A89G, the nonsense suppression was at most 0.026.

Turning to C5U A13G A14C, the nonsense suppression was at most 0.026.

Turning to U4C C34G C82U, the nonsense suppression worked out at 0.179.

On to C5A U8C G15C A60C, for which the nonsense suppression was at most 0.026.

U4G G61U: the nonsense suppression stood at 0.804.

For U4G G61A, the nonsense suppression was 0.189.

As for U4G A30U, the nonsense suppression was 0.0386.

For the variant C5U C11A U21G A87U, the nonsense suppression was at most 0.026.

For the variant U4A U20A, the nonsense suppression was 0.072.

With C5A A60G, the nonsense suppression came to 0.0265.

As to C5A A60C, the nonsense suppression is 0.0331.

Regarding C3U U63A, the nonsense suppression is 0.12.

For the variant U4G G59A, the nonsense suppression turned out to be 0.0506.

For the variant G6A G28C, the nonsense suppression was determined as 0.0666.

Consider G6C C77G, for which the nonsense suppression is at most 0.026.

Turning to U4G C75U, the nonsense suppression was found to be 1.1.

U4C G6U G28A: the nonsense suppression stood at 0.427.

Regarding U4G C5G U17C U63C A74U, the nonsense suppression was at most 0.026.

Consider U4C A13G C29U, for which the nonsense suppression was found to be 0.221.

Consider C5A C64A C77A, for which the nonsense suppression is at most 0.026.

On to U4A A13U, for which the nonsense suppression is 0.18.

Take U4A A13C: the nonsense suppression worked out at 0.294.

Regarding U4G U20G U22A, the nonsense suppression was 0.21.

U4A A9G G73U C77G G86U: the nonsense suppression is at most 0.026.

On to U4C U35G G61A G78A C83A G86C, for which the nonsense suppression is at most 0.026.

U4G G18C A24G G61C C81A: the nonsense suppression is 0.057.

On to G6C G15A, for which the nonsense suppression was at most 0.026.

With U4G A9C, the nonsense suppression stood at 0.0511.

C5U: the nonsense suppression came out at 0.096.

Turning to U4A A24U, the nonsense suppression amounted to 0.0458.

With U4G A13G U16C, the nonsense suppression turned out to be 0.0797.

In the case of U4C A14U, the nonsense suppression came to 0.0343.

With U4C A23U A54G G59U G67C, the nonsense suppression was at most 0.026.

Take G6C A9U G65U G85C: the nonsense suppression is at most 0.026.

For the variant C5A G19C A62G, the nonsense suppression was at most 0.026.

Consider U4G A89U, for which the nonsense suppression was 0.0348.

On to C5G G25C G69C, for which the nonsense suppression was at most 0.026.

Regarding C5A A9C A24G G85A, the nonsense suppression was at most 0.026.

With C5U A23G, the nonsense suppression stood at 0.0405.

As to U4A U20C A31U U71G C80A, the nonsense suppression is at most 0.026.

On to U4C G26U C34G U35A C82A, for which the nonsense suppression was at most 0.026.

As for U4G G6U U21C U55C C79G, the nonsense suppression was at most 0.026.

In the case of U4G C79U, the nonsense suppression is 0.173.

As for C5G G84U, the nonsense suppression amounted to 0.475.

U4G U76A: the nonsense suppression was 0.109.

As for C5A A24U G66A, the nonsense suppression was at most 0.026.

With U4C C34G, the nonsense suppression came out at 0.0649.

Consider U4C C34A, for which the nonsense suppression was found to be 0.0274.

Take C5U G61A: the nonsense suppression was found to be 0.0314.

For the variant U4C U35C G69C, the nonsense suppression is at most 0.026.

For the variant C5A U8A, the nonsense suppression was at most 0.026.

C5A U8C: the nonsense suppression is at most 0.026.

For U4C A9C G84A, the nonsense suppression turned out to be 0.0602.

Regarding C5A G78A, the nonsense suppression was 0.0335.

As for C5A G78C, the nonsense suppression is at most 0.026.

Take C5A G78U: the nonsense suppression is 0.0303.

Consider C5U A30U, for which the nonsense suppression is 0.138.

As for C5A G19U U55G A60U, the nonsense suppression is at most 0.026.

Consider U4C A24C, for which the nonsense suppression came to 1.06.

As for U4C A24G, the nonsense suppression came to 0.31.

Consider U4C A24U, for which the nonsense suppression was 0.84.

For G6C C34G A54U, the nonsense suppression is at most 0.026.

For the variant U4C U8A, the nonsense suppression is 0.0441.

As to C5G A87U, the nonsense suppression is at most 0.026.

U4C U57G: the nonsense suppression was 0.0337.

As for U4C U57A, the nonsense suppression is 0.609.

Take U4A U20C C83A: the nonsense suppression was at most 0.026.

U4G A74G: the nonsense suppression worked out at 0.0287.

Regarding U4G U63A, the nonsense suppression worked out at 0.199.

On to C5G G66U U71C, for which the nonsense suppression was at most 0.026.

In the case of U4C A9G U22G, the nonsense suppression was 0.202.

Consider C5U A62U G69C A87U, for which the nonsense suppression is at most 0.026.

Turning to U4G G61A C75A, the nonsense suppression turned out to be 0.558.

Take C5U C83G: the nonsense suppression was at most 0.026.

Take U4A U17G G69A G78U: the nonsense suppression was at most 0.026.

As to C5A G7U U20G A74U, the nonsense suppression was at most 0.026.

As for U4C A13G, the nonsense suppression worked out at 0.774.

With U4C A13U, the nonsense suppression was 1.12.

For the variant U4C A13C, the nonsense suppression was 1.05.

As for G6C U16A C56G U57C U58C U71C, the nonsense suppression was at most 0.026.

Regarding U4C A13C A24U, the nonsense suppression worked out at 0.488.

Take C5U A9G: the nonsense suppression came to 0.0324.

On to C5U A62C G65C U70G U71A, for which the nonsense suppression is at most 0.026.

U4G C77U: the nonsense suppression amounted to 0.0723.

For the variant U4G C77A, the nonsense suppression worked out at 0.0479.

On to C5U G28C, for which the nonsense suppression turned out to be 0.0292.

As to U4G U17G G69A, the nonsense suppression was at most 0.026.

C5G U76G: the nonsense suppression is at most 0.026.

For the variant C5A U55C A89G, the nonsense suppression was at most 0.026.

U4C A30U: the nonsense suppression came out at 0.0792.

Take U4A U63A: the nonsense suppression came out at 0.155.

As to C5U U22C U57C A74C, the nonsense suppression was at most 0.026.

With C5U C75U, the nonsense suppression was determined as 0.0347.

Consider C5U C75A, for which the nonsense suppression was determined as 0.209.

As for C5U C80G, the nonsense suppression was at most 0.026.

Take U4A U22G: the nonsense suppression was found to be 0.155.

On to U4C U22G G26U G73C G78C, for which the nonsense suppression was at most 0.026.

In the case of C5U C12G A13G C29A, the nonsense suppression is at most 0.026.

With U4G A33G, the nonsense suppression was 0.0332.

U4G G78U: the nonsense suppression was determined as 0.0997.

For G6A G78A, the nonsense suppression stood at 0.037.

For the variant G6A A13G, the nonsense suppression is at most 0.026.

In the case of G6A A13U, the nonsense suppression was found to be 0.0458.

In the case of C5U G84A, the nonsense suppression is 1.15.

As to C5A A23C A31G G61A, the nonsense suppression is at most 0.026.

Take C5U G7U G25A: the nonsense suppression is at most 0.026.

With U4C A31U, the nonsense suppression worked out at 1.04.

With U4A A31U, the nonsense suppression is 0.0312.

In the case of C5A G7U U17C, the nonsense suppression was at most 0.026.

Consider U4A U17A, for which the nonsense suppression was 0.174.

Regarding U4C G85A, the nonsense suppression came out at 0.625.

Regarding C5G A33G G65A G66C, the nonsense suppression was at most 0.026.

On to U4A A54U, for which the nonsense suppression is 0.191.

Consider C5G A13G G78U, for which the nonsense suppression is at most 0.026.

As for U4G G7A, the nonsense suppression stood at 0.0974.

Regarding U4A G19U, the nonsense suppression is at most 0.026.

Turning to G6A C79U G88C, the nonsense suppression was at most 0.026.

Consider C5U C79U, for which the nonsense suppression stood at 0.0439.

As for C5A A14U A33C U55C, the nonsense suppression was at most 0.026.

Take C5A A14G: the nonsense suppression is at most 0.026.

For the variant U4C C12U, the nonsense suppression worked out at 0.745.

Consider U4G A87C, for which the nonsense suppression came out at 0.0794.

For U4C A60C, the nonsense suppression came out at 1.04.
